Source: ChEMBL document CHEMBL5046237, “Identification of MRTX1133, a Noncovalent, Potent, and Selective KRASG12D Inhibitor” (J Med Chem, 2022)

How the values were obtained:
[1] = Inhibition of human C-terminal Avi biotinylated tagged KRAS isoform 4B G12D mutant (1 to 169 residues) expressed in Escherichia coli measured after 1 hr by HTRF assay
[2] = Binding affinity to human AviTEV6His-tagged KRAS isoform 4B G12D mutant (1 to 169 residues) expressed in Escherichia coli BL21 (DE3) assessed as dissociation constant by SPR analysis
[3] = target: GTPase KRas (Homo sapiens, UniProt P01116, G12D); experiment: Inhibition of KRAS G12D mutant in human AGS cells assessed as reduction in ERK phosphorylation measured after 3 hrs by In-Cell Western assay; assay type: cell-based
[4] = target: GTPase KRas (Homo sapiens, UniProt P01116); experiment: Binding affinity to human AviTEV6His-tagged KRAS isoform 4B wild type (1 to 169 residues) expressed in Escherichia coli BL21 (DE3) assessed as dissociation constant by SPR analysis
Outline: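 SPR measurement; where the KD fell beyond what the instrument can accurately determine, it was reported as an approximate value.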

[5] = AUC (0 to 24 hrs) in CD-1 athymic nude-Foxn1nu mouse xenografted with human Panc 04.03 cells at 30 mg/kg, ip BID; assay type: ADME, organism-based; set-up: time < 24 hr, route intraperitoneal, dose 30 mg/kg; conditions: in vivo
[6] = In vivo inhibition of KRAS G12D mutant in CD-1 athymic nude-Foxn1nu mouse xenografted with human Panc 04.03 cells assessed as reduction in ERK phosphorylation in tumor lysates at 30 mg/kg, ip measured after 1 hr; assay type: functional; conditions: CD-1, Panc 04.03, Neoplasm
Outline: (§1)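 The Panc 04.03 xenograft model received 30 mg/kg IP BID. Tumor pERK signal was measured 1 h and 12 h after the second dose. Mean pERK inhibition versus the vehicle cohort was assessed by two-tailed Student's t test with equal variance.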

[7] = Time during which free drug concentration exceeds IC50 for KRAS G12D mutant-mediated ERK phosphorylation in human Panc 04.03 cells xenografted CD-1 athymic nude-Foxn1nu mouse plasma at 30 mg/kg, ip; conditions: in vivo
[8] = In vivo inhibition of KRAS G12D mutant in CD-1 athymic nude-Foxn1nu mouse xenografted with human Panc 04.03 cells assessed as reduction in ERK phosphorylation in tumor lysates at 30 mg/kg, ip measured after 12 hrs; assay type: functional; conditions: CD-1, Panc 04.03, Neoplasm; outline: as §1
[9] = Antitumor activity against human Panc 04.03 cells harboring KRAS G12D mutant xenografted in CD-1 nude-Foxn1 mouse assessed as inhibition of tumor growth at 3 mg/kg, ip administered twice a day; assay type: functional; conditions: Panc 04.03, ip
Outline: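 Mice bearing Panc 04.03 (KRAS G12D) xenografts were dosed IP twice daily (BID) at 3, 10 or 30 mg/kg. Tumor volume was tracked against a vehicle cohort, and mean tumor volume differences were tested by two-tailed Student's t test assuming equal variance.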

[10] = tested on: AGS; experiment: cells; conditions: Homo sapiens, 72 h
[11] = Antitumor activity against human Panc 04.03 cells harboring KRAS G12D mutant xenografted in CD-1 nude-Foxn1 mouse assessed as tumor regression at 10 mg/kg, ip administered twice a day; conditions: Panc 04.03, ip
[12] = tested on: MKN-1; experiment: Cytotoxicity against human MKN-1 cells harboring wild type KRAS assessed as reduction in cell viability measured after 3 days by 2D viability assay; conditions: MKN-1, 72 h

Structure (SMILES) | IC50 [1] [nM] | Kd [2] [nM] | IC50 [3] [nM] | also measured
CN1CCC[C@H]1COc1nc(N2CC3CC(C2)N3)c2cnc(-c3cc(O)cc4ccccc34)c(F)c2n1 (mixture of isomers) | 310 | 73 |  | 
OCc1cccc2cccc(-c3ncc4c(N5C[C@H]6CC[C@@H](C5)N6)nc(OCC56CCCN5CCC6)nc4c3F)c12 | 79 |  | > 10000 | 
Oc1cc(-c2ncc3c(N4C[C@H]5CC[C@@H](C4)N5)nc(OCC45CCCN4CCC5)nc3c2F)c2ccccc2c1 | < 2 |  | 270 | 
CC1CNCCN1c1nc(OC[C@@H]2CCCN2C)nc2c(F)c(-c3cc(O)cc4ccccc34)ncc12 (mixture of isomers) | 1500 | 280 |  | 
Cn1ccnc1CCOc1nc(N2C[C@H]3CC[C@@H](C2)N3)c2cnc(-c3cc(O)cc4ccccc34)c(F)c2n1 | 30 |  | 3500 | 
Oc1cc(-c2ncc3c(N4C[C@H]5CC[C@@H](C4)N5)nc(OC[C@]45CCCN4C[C@@H](F)C5)nc3c2F)c2ccccc2c1 | < 2 |  |  | 
CN1CCC[C@H]1COc1nc(N2CCNCC2)c2cnc(-c3cc(O)cc4ccccc34)c(F)c2n1 | 980 | 190 |  | 
CN1CCC[C@H]1COc1nc(N2C[C@H]3CC[C@@H](C2)N3)c2cnc(-c3cc(O)cc4ccccc34)c(F)c2n1 | 5 | 0.8 |  | 
COc1cccc2cccc(-c3ncc4c(N5C[C@H]6CC[C@@H](C5)N6)nc(OCC56CCCN5CCC6)nc4c3F)c12 | 86 |  | 1200 | 
CN1CCC[C@H]1COc1nc(N2CC3CCC2CN3)c2cnc(-c3cc(O)cc4ccccc34)c(F)c2n1 (stereo partly specified) | 68 | 9 |  | 
Oc1cc(-c2ncc3c(N4C[C@H]5CC[C@@H](C4)N5)nc(OCCN4C[C@@H]5C[C@H]4CO5)nc3c2F)c2ccccc2c1 | 62 |  | 3000 | 
Fc1c(-c2cccc3cccc(Cl)c23)ncc2c(N3C[C@H]4CC[C@@H](C3)N4)nc(OCC34CCCN3CCC4)nc12 | 15 |  | 190 | 
CN1CCN(c2nc(OC[C@@H]3CCCN3C)nc3c(F)c(-c4cc(O)cc5ccccc45)ncc23)CC1 | 54000 | 8700 |  | Kd [4]: 6200 nM
CC1CN(c2nc(OC[C@@H]3CCCN3C)nc3c(F)c(-c4cc(O)cc5ccccc45)ncc23)CCN1 (mixture of isomers) | 2100 | 380 |  | 
CCc1cccc2cccc(-c3ncc4c(N5C[C@H]6CC[C@@H](C5)N6)nc(OCC56CCCN5CCC6)nc4c3F)c12 | 6 |  | 200 | 
Fc1ccc2cccc(-c3ncc4c(N5C[C@H]6CC[C@@H](C5)N6)nc(OCC56CCCN5CCC6)nc4c3F)c2c1F | 7 |  | 97 | 
CN1CCC[C@H]1COc1nc(N2CCNCC2)c2cnc(-c3cccc4cccc(Cl)c34)c(F)c2n1 |  | 3500 |  | Kd [4]: 36000 nM
CN1CCC[C@H]1COc1nc(N2CCCNCC2)c2cnc(-c3cc(O)cc4ccccc34)c(F)c2n1 | 2600 | 420 |  | 

Structure (SMILES) | IC50 [1] [nM] | Kd [2] [nM] | IC50 [3] [nM] | also measured
Oc1cc(-c2ncc3c(N4C[C@H]5CC[C@@H](C4)N5)nc(OC[C@@]45CCCN4C[C@H](F)C5)nc3c2F)c2ccccc2c1 | < 2 |  |  | 
Oc1cc(-c2ncc3c(N4CC5CCC(C4)N5)ncnc3c2F)c2ccccc2c1 |  |  | > 10000 | 
C#Cc1cccc2cc(O)cc(-c3ncc4c(N5C[C@H]6CC[C@@H](C5)N6)nc(OCC56CCCN5CCC6)nc4c3F)c12 | < 2 |  | 14 | 
CN(C)CCOc1nc(N2C[C@H]3CC[C@@H](C2)N3)c2cnc(-c3cc(O)cc4ccccc34)c(F)c2n1 | 70 |  | > 10000 | 
Fc1ccc2cccc(-c3ncc4c(N5C[C@H]6CC[C@@H](C5)N6)nc(OCC56CCCN5CCC6)nc4c3F)c2c1 | 27 |  | 370 | 
Oc1cc(-c2ncc3c(N4CC5CCC(C4)N5)nc(OCC45CCCCN4CCC5)nc3c2F)c2ccccc2c1 (racemic) | 12 |  | 650 | 
CN1CCC[C@H]1COc1nc(N2CC3CC2CN3)c2cnc(-c3cc(O)cc4ccccc34)c(F)c2n1 (mixture of isomers) | 650 | 96 |  | 
C#Cc1cccc2cccc(-c3ncc4c(N5C[C@H]6CC[C@@H](C5)N6)nc(OCC56CCCN5CCC6)nc4c3F)c12 | 3 |  | 71 | 
Oc1cc(-c2ncc3c(N4C[C@H]5CC[C@@H](C4)N5)nc(OCC45CCCN4CCC5)nc3c2F)c2c(Cl)cccc2c1 | < 2 |  | 63 | 
Cc1cccc2cccc(-c3ncc4c(N5C[C@H]6CC[C@@H](C5)N6)nc(OCC56CCCN5CCC6)nc4c3F)c12 | 45 |  | 2500 | 
O=C1CCC2(COc3nc(N4CC5CCC(C4)N5)c4cnc(-c5cc(O)cc6ccccc56)c(F)c4n3)CCCN12 (racemic) | 750 |  | > 10000 | 
Fc1c(-c2cccc3cccc(F)c23)ncc2c(N3C[C@H]4CC[C@@H](C3)N4)nc(OCC34CCCN3CCC4)nc12 | 12 |  | 380 | 
Fc1c(-c2cccc3ccccc23)ncc2c(N3C[C@H]4CC[C@@H](C3)N4)nc(OCC34CCCN3CCC4)nc12 | 360 |  | > 10000 | 
CN(C)C1CN(c2nc(N3CC4CCC(C3)N4)c3cnc(-c4cc(O)cc5ccccc45)c(F)c3n2)C1 | 69 |  | 1300 | 
C#Cc1c(F)ccc2cccc(-c3ncc4c(N5C[C@H]6CC[C@@H](C5)N6)nc(OCC56CCCN5CCC6)nc4c3F)c12 | < 2 |  | 24 | AUC at 24 h [5]: 9500 ng·h/mL
CN1CCC[C@H]1COc1nc(N2CCOCC2)c2cnc(-c3cc(O)cc4ccccc34)c(F)c2n1 | 12000 | 1500 |  | Kd [4]: 560 nM
C#Cc1c(F)ccc2cc(O)cc(-c3ncc4c(N5C[C@H]6CC[C@@H](C5)N6)nc(OC[C@@]56CCCN5C[C@H](F)C6)nc4c3F)c12 |  | 0.0002 |  | inhibition in vivo at 30 mg/kg [6]: 62%; T>IC50 [7]: 8 h; inhibition in vivo at 30 mg/kg [8]: 74%; inhibition in vivo at 3 mg/kg [9]: 94%; IC50 [10]: 6 nM; tumor regression % at 10 mg/kg [11]: 62%; IC50 [12]: > 3000 nM
